Laboratory results as given in ChEMBL document CHEMBL1141286, “Benzochromenones from the marine crinoid Comantheria rotula inhibit hypoxia-inducible factor-1 (HIF-1) in cell-based reporter assays and differentially suppress the growth of certain tumor cell lines” (J Nat Prod, 2007).

Legend:
M14 = assay: Growth inhibition of human M14 cells; assay type: functional
SW-620 = assay: Growth inhibition of human SW620 cells; assay type: functional
A549 = assay: Growth inhibition of human A549 cells; assay type: functional
OVCAR-5 = assay: Growth inhibition of human OVACAR5 cells; assay type: functional
IGROV-1 = assay: Growth inhibition of human IGROV1 cells; assay type: functional
SF-539 = assay: Growth inhibition of human SF539 cells; assay type: functional
BT-549 = assay: Growth inhibition of human BT549 cells; assay type: functional
[1] = Inhibition of 1,10-phenanthroline-induced HIF1 activation in PC3 cells by TK-luciferase assay; assay type: cell-based; details: Homo sapiens, PC-3
Outline: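 HIF-1 reporter (pHRE-TK-Luc) assays in transfected PC-3 or T47D cells; HIF-1 induced by hypoxia or by the hypoxia mimetic 1,10-phenanthroline (10 μM); compounds at half-log concentrations; luciferase activity measured; IC50 from experiments in triplicate.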

HCT-15 = assay: Growth inhibition of human HCT15 cells; assay type: functional
786-0 = assay: Growth inhibition of human 786-0 cells; assay type: functional
NCI/ADR-RES = assay: Growth inhibition of human NCI/ADR-RES cells; assay type: functional
OVCAR-8 = assay: Growth inhibition of human OVACAR8 cells; assay type: functional
K562 = assay: Growth inhibition of human K562 cells; assay type: functional
EKVX = assay: Growth inhibition of human EKVX cells; assay type: functional
U-251 = assay: Growth inhibition of human U251 cells; assay type: functional
LOX IMVI = assay: Growth inhibition of human LOXIMVI cells; assay type: functional
MDA-MB-231 = assay: Growth inhibition of human MDA-MB-231 cells; assay type: functional
DU-145 = assay: Growth inhibition of human DU145 cells; assay type: functional
SK-OV-3 = assay: Growth inhibition of human SK-OV3 cells; assay type: functional
NCI-H322M = assay: Growth inhibition of human NCI-H322M cells; assay type: functional
NCI-H23 = assay: Growth inhibition of human NCI-H23 cells; assay type: functional
SK-MEL-2 = assay: Growth inhibition of human SK-MEL2 cells; assay type: functional
[2] = read-out: Log LC50 (the source's name) (converted)

CCCc1cc(=O)c2c(OC)c3c(OC)cc(OC)cc3cc2o1
74.1 µM: GI50 (NCI/ADR-RES)
34.7 µM: LC50 (50% lethal concentration) (M14)
100 µM: GI50 (SF-539) | GI50 (EKVX)
69.2 µM: GI50 (LOX IMVI)
66.1 µM: GI50 (BT-549)
> 10 µM: IC50 [1]
> 100 µM: TGI (M14; read-out: Log TGI (converted)) | GI50 (SW-620) | CC50 (SW-620; [2]) | TGI (SW-620; read-out: Log TGI (converted)) | CC50 (A549; [2]) | TGI (A549; read-out: Log TGI (converted)) | GI50 (OVCAR-5) | LC50 (OVCAR-5) | TGI (OVCAR-5; read-out: Log TGI (converted)) | CC50 (IGROV-1; [2]) | TGI (IGROV-1; read-out: Log TGI (converted)) | LC50 (SF-539) | TGI (SF-539; read-out: Log TGI (converted)) | LC50 (BT-549) | TGI (BT-549; read-out: Log TGI (converted)) | CC50 (HCT-15; [2]) | TGI (HCT-15; read-out: Log TGI (converted)) | LC50 (786-0) | TGI (786-0; read-out: Log TGI (converted)) | LC50 (concentration killing 50% of cells) (NCI/ADR-RES) | TGI (NCI/ADR-RES; read-out: Log TGI (converted)) | GI50 (OVCAR-8) | LC50 (OVCAR-8) | TGI (OVCAR-8; read-out: Log TGI (converted)) | CC50 (K562; [2]) | TGI (K562; read-out: Log TGI (converted)) | CC50 (EKVX; [2]) | TGI (EKVX; read-out: Log TGI (converted)) | GI50 (U-251) | LC50 (U-251) | TGI (U-251; read-out: Log TGI (converted)) | LC50 (LOX IMVI) | TGI (LOX IMVI; read-out: Log TGI (converted)) | LC50 (MDA-MB-231) | TGI (MDA-MB-231; read-out: Log TGI (converted)) | CC50 (DU-145; [2]) | TGI (DU-145; read-out: Log TGI (converted)) | GI50 (SK-OV-3) | LC50 (SK-OV-3) | TGI (SK-OV-3; read-out: Log TGI (converted)) | GI50 (NCI-H322M) | CC50 (NCI-H322M; [2]) | TGI (NCI-H322M; read-out: Log TGI (converted)) | GI50 (NCI-H23) | CC50 (NCI-H23; [2]) | TGI (NCI-H23; read-out: Log TGI (converted)) | GI50 (SK-MEL-2) | LC50 (SK-MEL-2) | TGI (SK-MEL-2; read-out: Log TGI (converted))
81.3 µM: GI50 (DU-145)
60.3 µM: GI50 (IGROV-1)
35.5 µM: GI50 (HCT-15)
58.9 µM: GI50 (A549)
91.2 µM: GI50 (786-0)
25.7 µM: GI50 (MDA-MB-231)
39.8 µM: GI50 (K562)
67.6 µM: GI50 (M14)
